Drawing on ChEMBL document CHEMBL1932934, “Cyclosulfamide-based derivatives as inhibitors of noroviruses” (Eur J Med Chem, 2012), this text covers CC50, EC50 and selectivity ratio for 18 compounds.

Data set [1] in a line: Cytotoxicity against human HG23 cells after 48 hrs. Format: cell-based. To be noted: read-out: TD50. The essentials:
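Cytotoxicity in Norwalk virus replicon-harboring HG23 cells exposed to compound for 48 hr, measured with a commercial cell cytotoxicity assay kit. The median toxic dose (TD50) was calculated from the readout.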

Another data set has as its system Norovirus. The data set is described as follows: Antiviral activity against Norovirus infected in human HG23 cells assessed as inhibition of viral replication after 24 hrs by quantitative RT-PCR analysis. It counts as functional. To be noted: HG23, 24 h, read-out: ED50 (the source's name).
A short description of data set [2]: Therapeutic index, ratio of TD50 for human HG23 cells to ED50 for Norovirus infected in human HG23 cells. Format: cell-based. As to conditions: read-out: Ratio TD50/ED50. The method, boiled down:
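Index computed as TD50 divided by ED50, both in NV replicon-harboring HG23 cells. TD50 came from a cytotoxicity assay kit after 48 hr of treatment.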

As for `O=S1(=O)N(CCN2CCCCC2)CCN1Cc1cccc(Oc2ccccc2)c1`, the CC50 at 48 h in data set [1] turned out to be 12.3 µM. Also, the EC50 in the data set on Norovirus is 4.7 µM.

On to `O=S1(=O)N(CCN2CCN(Cc3cccc(Oc4ccccc4)c3)S2(=O)=O)CCN1Cc1cccc(Oc2ccccc2)c1`, for which, in data set [1], the CC50 at 48 h came out at 8.5 µM. Further, the EC50 with Norovirus was 1.5 µM.

Regarding `O=S1(=O)N(CCN2CCN(CCN3CCN(Cc4cccc(Oc5ccccc5)c4)S3(=O)=O)CC2)CCN1Cc1cccc(Oc2ccccc2)c1`, the CC50 at 48 h in data set [1] was 5.1 µM. The EC50 with Norovirus is 0.4 µM.

For the compound `O=S1(=O)N(CCN2CCN(Cc3ccccc3)CC2)CCN1Cc1cccc(Oc2ccccc2)c1`, the selectivity ratio in data set [2] was below 10. Further, the CC50 at 48 h in data set [1] was 11.4 µM. In the data set with Norovirus, the EC50 worked out at 4.1 µM.

On to `O=S1(=O)N(CCN2CCNCC2)CCN1Cc1cccc(Oc2ccccc2)c1`, for which the selectivity ratio in data set [2] is below 10. Besides, the CC50 at 48 h in data set [1] is 14.6 µM. Further, in the data set with Norovirus, the EC50 came to 5.3 µM.

Take `O=S1(=O)N(CCN2CCOCC2)CCN1Cc1cccc(Oc2ccccc2)c1`: the CC50 at 48 h in data set [1] worked out at 95.4 µM. Moreover, the EC50 in the data set on Norovirus was 5.2 µM.

For `COC(=O)C1CCN(CCN2CCN(Cc3cccc(Oc4ccccc4)c3)S2(=O)=O)CC1`, the CC50 at 48 h in data set [1] amounted to 180 µM. Also, the EC50 in the data set with Norovirus is 5.5 µM.

In the case of `O=C(O)C1CCN(CCN2CCN(Cc3cccc(Oc4ccccc4)c3)S2(=O)=O)CC1`, in data set [1], the CC50 at 48 h was found to be 210 µM. Also, the EC50 in the data set on Norovirus came out at 9.1 µM.

As for `CCOC(=O)N1CCN(CCN2CCN(Cc3cccc(Oc4ccccc4)c3)S2(=O)=O)CC1`, in data set [2], the selectivity ratio is below 10. Besides, the CC50 at 48 h in data set [1] was found to be 13.5 µM. The EC50 with Norovirus was found to be 5.8 µM.

With `O=C(c1ccc(Cl)cc1)N1CCN(CCN2CCN(Cc3cccc(Oc4ccccc4)c3)S2(=O)=O)CC1`, the selectivity ratio in data set [2] is below 10. Further, the CC50 at 48 h in data set [1] was found to be 35.3 µM. In the data set on Norovirus, the EC50 came to 7.4 µM.

`O=C(c1ccc(F)cc1)N1CCN(CCN2CCN(Cc3cccc(Oc4ccccc4)c3)S2(=O)=O)CC1`: the selectivity ratio in data set [2] is below 10. Moreover, in data set [1], the CC50 at 48 h was 80.8 µM. Also, the EC50 in the data set with Norovirus was 9.7 µM.

`O=C(c1cccc(Oc2ccccc2)c1)N1CCN(CCN2CCN(Cc3cccc(Oc4ccccc4)c3)S2(=O)=O)CC1`: in data set [2], the selectivity ratio is below 10. Besides, in data set [1], the CC50 at 48 h was 32.9 µM. The EC50 in the data set with Norovirus came out at 6.2 µM.

Consider `O=S(=O)(Cc1ccccc1)N1CCN(CCN2CCN(Cc3cccc(Oc4ccccc4)c3)S2(=O)=O)CC1`, for which the selectivity ratio in data set [2] was below 10. The CC50 at 48 h in data set [1] is 9.3 µM. In addition, the EC50 in the data set on Norovirus came to 5.3 µM.

Consider `CS(=O)(=O)N1CCN(CCN2CCN(Cc3cccc(Oc4ccccc4)c3)S2(=O)=O)CC1`, for which, in data set [2], the selectivity ratio was below 10. Besides, in data set [1], the CC50 at 48 h was 12.2 µM. Also, in the data set on Norovirus, the EC50 was found to be 3.2 µM.

As for `CCCCS(=O)(=O)N1CCN(CCN2CCN(Cc3cccc(Oc4ccccc4)c3)S2(=O)=O)CC1`, in data set [2], the selectivity ratio was below 10. In data set [1], the CC50 at 48 h is 11.1 µM. Further, in the data set with Norovirus, the EC50 is 3.4 µM.

As for `COC(=O)C1CCN(C(=O)CN2CCN(Cc3cccc(Oc4ccccc4)c3)S2(=O)=O)CC1`, in data set [2], the selectivity ratio worked out at 39. Besides, in data set [1], the CC50 at 48 h was determined as 156 µM. Moreover, the EC50 in the data set on Norovirus was found to be 4.2 µM.

As to `O=C(O)C1CCN(C(=O)CN2CCN(Cc3cccc(Oc4ccccc4)c3)S2(=O)=O)CC1`, in data set [1], the CC50 at 48 h was determined as 80.5 µM. The EC50 in the data set with Norovirus was above 10 µM.

Take `CCN1CCN(C(=O)CN2CCN(Cc3cccc(Oc4ccccc4)c3)S2(=O)=O)CC1`: the selectivity ratio in data set [2] is 24. Moreover, the CC50 at 48 h in data set [1] came out at 120 µM. In addition, the EC50 in the data set with Norovirus came out at 5.5 µM.
